Results reported in ChEMBL document CHEMBL4359913, “Identification and characterization of benzo[d]oxazol-2(3H)-one derivatives as the first potent and selective small-molecule inhibitors of chromodomain protein CDYL” (Eur J Med Chem, 2019).
Calls of active or inactive are those of the source. The rule behind the calls is not given here.

Legend:
[1] = biological target: T1, Chromodomain Y-like protein (Mus musculus) (UniProt Q9WTK2); test: Inhibition of CDYL in C57BL/6 mouse hippocampal neurons as increase in MYT1 mRNA expression at 150 uM incubated for 24 hrs by RT-qPCR analysis
T1 sequence (whole entry): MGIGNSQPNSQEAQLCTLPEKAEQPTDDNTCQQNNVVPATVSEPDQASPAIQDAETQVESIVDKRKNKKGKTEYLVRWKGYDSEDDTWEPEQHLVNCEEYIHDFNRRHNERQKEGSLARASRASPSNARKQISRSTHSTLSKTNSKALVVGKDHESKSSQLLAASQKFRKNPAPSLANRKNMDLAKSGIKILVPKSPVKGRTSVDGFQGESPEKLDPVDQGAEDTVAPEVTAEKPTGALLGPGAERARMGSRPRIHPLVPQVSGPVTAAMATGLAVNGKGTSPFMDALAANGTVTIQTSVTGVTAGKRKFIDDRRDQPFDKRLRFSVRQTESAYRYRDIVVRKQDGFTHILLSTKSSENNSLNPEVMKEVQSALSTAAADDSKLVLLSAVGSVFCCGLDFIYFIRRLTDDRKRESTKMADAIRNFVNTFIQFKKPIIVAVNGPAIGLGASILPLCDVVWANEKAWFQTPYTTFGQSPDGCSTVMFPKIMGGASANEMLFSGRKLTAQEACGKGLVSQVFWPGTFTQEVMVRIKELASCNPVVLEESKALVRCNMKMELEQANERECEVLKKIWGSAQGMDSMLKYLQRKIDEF
Procedure, shortened: (§1)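 Mouse cortical or hippocampal neurons, dissociated with trypsin and kept in Neurobasal/B27, treated with 150 µM compound for 24 h. mRNA measured by SYBR green RT-qPCR with the 2^-ΔΔCt method, GAPDH as reference, relative to DMSO. Mean ± S.E.M. of triplicate experiments, Student's t-test.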

[2] = biological target: T2, Chromobox protein homolog 7 (Homo sapiens, UniProt O95931); test: Binding affinity to recombinant human N-terminal GST-tagged CBX7 (1 to 62 residues) expressed in Escherichia coli […] by SPR analysis
T2 sequence (O95931 whole entry): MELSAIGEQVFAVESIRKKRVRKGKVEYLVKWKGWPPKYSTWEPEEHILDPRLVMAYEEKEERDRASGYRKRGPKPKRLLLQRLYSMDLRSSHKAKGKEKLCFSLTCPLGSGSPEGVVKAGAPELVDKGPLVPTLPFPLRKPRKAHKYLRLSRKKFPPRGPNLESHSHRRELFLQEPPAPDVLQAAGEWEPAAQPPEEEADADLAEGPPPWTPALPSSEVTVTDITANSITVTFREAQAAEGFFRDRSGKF
Procedure, shortened: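 Chromodomain expressed with N-terminal GST tag in E. coli BL21 (IPTG 0.2 mM at OD600 0.6–0.8, 28 C for 6 h), GSTrap purified, tag cleaved by PreScission protease, amine-coupled to CM5 chip at pH 4.0–4.5 (5000–10000 RU). […] Mean ± SD of at least two replicates, each in duplicate.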

[3] = biological target: T3, Chromodomain Y-like protein (Homo sapiens) (UniProt Q9Y232); test: Inhibition of CDYL in human SH-SY5Y cells assessed as decrease in enrichment of CDYL at VGF promoter site at 150 uM incubated for 24 hrs by ChIP-qPCR analysis; type: cell-based
T3 sequence (whole entry): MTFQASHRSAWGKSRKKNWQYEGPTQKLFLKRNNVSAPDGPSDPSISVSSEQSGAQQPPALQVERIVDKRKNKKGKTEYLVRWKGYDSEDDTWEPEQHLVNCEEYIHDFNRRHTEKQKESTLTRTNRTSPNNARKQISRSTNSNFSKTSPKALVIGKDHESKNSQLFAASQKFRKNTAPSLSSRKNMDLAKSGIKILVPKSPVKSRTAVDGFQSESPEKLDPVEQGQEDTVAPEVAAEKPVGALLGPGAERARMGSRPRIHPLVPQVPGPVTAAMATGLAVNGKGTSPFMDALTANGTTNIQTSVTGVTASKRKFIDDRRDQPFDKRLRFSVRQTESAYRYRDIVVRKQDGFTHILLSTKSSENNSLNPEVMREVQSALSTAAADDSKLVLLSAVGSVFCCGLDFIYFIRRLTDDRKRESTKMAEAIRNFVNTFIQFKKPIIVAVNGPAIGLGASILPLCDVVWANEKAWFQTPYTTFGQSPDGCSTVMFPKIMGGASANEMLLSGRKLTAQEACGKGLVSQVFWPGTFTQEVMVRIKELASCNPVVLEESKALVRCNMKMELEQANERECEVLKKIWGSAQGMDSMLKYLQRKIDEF
Procedure, shortened: (§2)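 About 1×10^7 SH-SY5Y cells given 150 µM compound or DMSO for 24 h, fixed in 1% formaldehyde for 10 min. Chromatin immunoprecipitated overnight-style (12 h, 4 °C) with CDYL or H3K27me3 antibody, captured on Protein A/G beads, washed, decrosslinked at 65 °C. Promoter DNA quantified by qPCR, mean ± S.E.M. of triplicate experiments, Student's t-test.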

[4] = biological target: T3, Chromodomain Y-like protein (Homo sapiens); test: Inhibition of CDYL in human SH-SY5Y cells assessed as decrease in enrichment of H3K27me3 at VGF promoter site at 150 uM incubated for 24 hrs by ChIP-qPCR analysis; type: cell-based; procedure, shortened: as §2
SH-SY5Y = test: Effect on enrichment of H3K27me3 at HOXA3 promoter site in human SH-SY5Y cells at 150 uM incubated for 24 hrs by ChIP-qPCR analysis; type: functional, cell-based; procedure, shortened: as §2
[5] = biological target: T1, Chromodomain Y-like protein (Mus musculus); test: Inhibition of CDYL in C57BL/6 mouse hippocampal neurons as increase in BDNF mRNA expression at 150 uM incubated for 24 hrs by RT-qPCR analysis; procedure, shortened: as §1

O=C(Cn1c(=O)oc2ccccc21)N1CCC(N2CCCC2)CC1
Activity [1]: Active
Kd [2]: 16.2 µM
inhibition [3]: Active
inhibition [4]: Active
Activity (SH-SY5Y): inactive
Activity [5]: Active
